Results as given in ChEMBL document CHEMBL1133404, “Synthesis and biological activities of NB-506 analogues modified at the glucose group” (Bioorg Med Chem Lett, 2000).
pEC50, pIC50: −log10 of the molar value.

Key:
P388 [1] = experiment: Compound was tested for the effect on the formation of protein-DNA complex in P388 cells investigated by the K+/SDS method; format: functional, Mus musculus
Summary of the method: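 Formation of topoisomerase–DNA (protein–DNA) complexes was measured in murine leukemia P388 cells by K+/SDS precipitation. Activity was reported as EC200.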

P388 [2] = experiment: The compound was tested for the cytotoxic activity against murine leukemia cells (P388); format: functional, cell-based; settings: Mus musculus
Summary of the method: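 The murine leukemia P388 cell line was used. Cytotoxicity was read out by a colorimetric tetrazolium–formazan assay.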

Protein kinase C (PKC) = experiment: Inhibitory effect on protein kinase C using histone II-As as substrate; format: protein assay
MKN-45 [3] = experiment: Tested for cytotoxic activity against human stomach cancer cells (MKN-45); format: functional, cell-based
Summary of the method: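 The human stomach cancer MKN-45 cell line was used. Cytotoxicity was read out by a colorimetric tetrazolium–formazan assay and by sulforhodamine B dye staining.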

DNA topoisomerase 1 = biological target: T1, DNA topoisomerase 1 (Homo sapiens, UniProt P11387); experiment: Inhibitory effect on topoisomerase-1 mediated DNA cleavage using supercoiled pBR322 plasmid DNA; format: functional
T1 sequence (P11387 whole entry): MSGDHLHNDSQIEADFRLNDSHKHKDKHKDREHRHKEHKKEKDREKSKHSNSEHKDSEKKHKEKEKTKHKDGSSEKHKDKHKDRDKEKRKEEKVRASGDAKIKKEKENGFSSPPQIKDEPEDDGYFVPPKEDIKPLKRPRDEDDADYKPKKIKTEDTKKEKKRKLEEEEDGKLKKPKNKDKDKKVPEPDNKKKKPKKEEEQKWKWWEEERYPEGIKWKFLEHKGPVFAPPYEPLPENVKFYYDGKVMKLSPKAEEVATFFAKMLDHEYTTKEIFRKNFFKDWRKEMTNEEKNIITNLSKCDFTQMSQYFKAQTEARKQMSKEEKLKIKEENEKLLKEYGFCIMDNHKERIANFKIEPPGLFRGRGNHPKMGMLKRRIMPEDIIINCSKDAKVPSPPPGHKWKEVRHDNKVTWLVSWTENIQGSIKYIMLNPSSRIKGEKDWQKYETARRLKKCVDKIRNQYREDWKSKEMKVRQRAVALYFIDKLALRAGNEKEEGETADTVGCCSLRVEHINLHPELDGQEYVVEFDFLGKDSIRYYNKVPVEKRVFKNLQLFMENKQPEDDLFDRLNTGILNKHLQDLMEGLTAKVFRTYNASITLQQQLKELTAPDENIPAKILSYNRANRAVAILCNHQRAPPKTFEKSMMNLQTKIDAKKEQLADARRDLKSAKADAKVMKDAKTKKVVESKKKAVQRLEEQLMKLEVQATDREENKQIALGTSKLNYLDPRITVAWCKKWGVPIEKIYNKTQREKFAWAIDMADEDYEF

DNA topoisomerase II = DNA topoisomerase II (Homo sapiens, UniProt P11388+Q02880); experiment: Tested for inhibitory effect on topoisomerase-2 mediated DNA cleavage using super coiled pBR322 plasmid DNA; format: functional
MKN-45 [4] = experiment: Ratio of compound toxicity to that of anticancer activity against human stomach cancer cells MKN-45 in mice; format: functional
Summary of the method: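 MKN-45 human stomach cancer cells were implanted subcutaneously in a side flank of nude mice. Dosing began once tumors reached 0.2 cm³ or larger and was given intravenously five times per week for 2 weeks. GID75 is the approximate dose giving 75% tumor growth inhibition. LD10 is the approximate 10% lethal dose on the same schedule. Safety margin is LD10/GID75.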

Mus sp. = species on record: Mus sp.; experiment: Tested for toxicity in mice; format: organism-based; settings: in vivo
Summary of the method: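 Nude mice bearing subcutaneous MKN-45 human stomach cancer flank xenografts; dosing intravenous five times/week for 2 weeks, starting once tumors reached 0.2 cm³ or larger. Toxicity expressed as LD₁₀, the approximate dose lethal to 10% of animals on this schedule.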

MKN-45 [5] = experiment: Inhibitory activity against human stomach cancer cells MKN-45 in nude mice after intravenous dose

Row | SMILES | EC200 (P388 [1]) | pIC50 (P388 [2]) | IC50 (Protein kinase C (PKC)) | pIC50 (MKN-45 [3]) | pEC50 (DNA topoisomerase 1) | EC50 (DNA topoisomerase II) | Saftey margin (MKN-45 [4]) | LD10 (Mus sp.) | GID75 (MKN-45 [5])
1 | O=C1c2c(c3c4ccc(O)cc4n([C@H]4O[C@H](CO)[C@H](O)[C@H]4O)c3c3[nH]c4cc(O)ccc4c23)C(=O)N1NC(CO)CO | 400 nM | 7.92 | > 200000 nM | 7.17 | 7.77 | > 50000 nM |  |  | 
2 | O=C1c2c(c3c4ccc(O)cc4n([C@@H]4O[C@H](CO)[C@@H](O)[C@H](O)[C@H]4O)c3c3[nH]c4cc(O)ccc4c23)C(=O)N1NC(CO)CO [EDOTECARIN] | 100 nM | 8.82 | 200000 nM | 8.32 | 7.29 | > 50000 nM | >36 | > 1600 mg m**-2 | 45 mg m**-2
3 | O=C1c2c(c3c4ccc(O)cc4n([C@@H]4O[C@H](CO)[C@H](O)[C@H]4O)c3c3[nH]c4cc(O)ccc4c23)C(=O)N1NC(CO)CO | 60 nM | 9.02 | > 200000 nM | 8.22 | 7.77 | > 50000 nM | 1.4 | 420 mg m**-2 | 300 mg m**-2
4 | O=C1c2c(c3c4ccc(O)cc4n([C@@H]4O[C@H](CO)[C@@H](O[C@H]5O[C@H](CO)[C@@H](O)[C@H](O)[C@H]5O)[C@H](O)[C@H]4O)c3c3[nH]c4cc(O)ccc4c23)C(=O)N1NC(CO)CO | >10000 nM | 8.46 | > 200000 nM | 7.14 | < 5.52 | > 50000 nM |  |  | 
5 | O=C1c2c(c3c4ccc(O)cc4n([C@@H]4OC[C@@H](O)[C@H](O)[C@H]4O)c3c3[nH]c4cc(O)ccc4c23)C(=O)N1NC(CO)CO | 300 nM | 8.42 | > 200000 nM | 7.30 | 7.00 | > 50000 nM |  |  | 
6 | O=C1c2c(c3c4ccc(O)cc4n([C@@H]4O[C@H](CO)[C@@H](O)[C@H](O)[C@@H]4O)c3c3[nH]c4cc(O)ccc4c23)C(=O)N1NC(CO)CO | >10000 nM | 7.44 | 20000 nM | 7.20 | 6.64 | > 50000 nM |  |  | 
7 | O=C1c2c(c3c4ccc(O)cc4n([C@H]4O[C@H](CO)[C@@H](O)[C@H](O)[C@H]4O)c3c3[nH]c4cc(O)ccc4c23)C(=O)N1NC(CO)CO | 450 nM | 7.72 | 23000 nM | 8.07 | 6.52 | > 50000 nM | 1.5 | 170 mg m**-2 | 110 mg m**-2
8 | O=C1c2c(c3c4ccc(O)cc4n([C@H]4C[C@H](O)[C@@H](CO)O4)c3c3[nH]c4cc(O)ccc4c23)C(=O)N1NC(CO)CO | 170 nM | 8.36 | 3000 nM | 7.35 | 7.60 | > 50000 nM |  |  | 
9 | O=C1c2c(c3c4ccc(O)cc4n([C@@H]4O[C@H](CO)[C@@H](O)[C@H]4O)c3c3[nH]c4cc(O)ccc4c23)C(=O)N1NC(CO)CO | 32 nM | 8.74 | 20000 nM | 7.30 | 8.10 | > 50000 nM | 2 | 570 mg m**-2 | 290 mg m**-2
10 | O=C1c2c(c3c4ccc(O)cc4n([C@@H]4O[C@H](CO)[C@H](O)[C@H](O)[C@H]4O)c3c3[nH]c4cc(O)ccc4c23)C(=O)N1NC(CO)CO | >10000 nM | 8.15 | > 200000 nM | 8.03 | 6.85 |  |  |  | 
11 | O=C1c2c(c3c4ccc(O)cc4n([C@H]4O[C@H](CO)[C@@H](O)[C@H](O)[C@@H]4O)c3c3[nH]c4cc(O)ccc4c23)C(=O)N1NC(CO)CO | 930 nM | 7.82 | 50000 nM | 7.64 | 7.10 | > 50000 nM |  |  | 
12 | O=C1c2c(c3c4ccc(O)cc4n([C@@H]4OC[C@@H](O)[C@H]4O)c3c3[nH]c4cc(O)ccc4c23)C(=O)N1NC(CO)CO |  | 8.62 | 12000 nM | 7.43 | 7.40 |  |  |  | 
13 | O=C1c2c(c3c4ccc(O)cc4n([C@H]4C[C@@H](O)[C@H](O)[C@@H](CO)O4)c3c3[nH]c4cc(O)ccc4c23)C(=O)N1NC(CO)CO | 3000 nM | 8.25 | 130000 nM | 7.38 | 6.62 | > 50000 nM |  |  | 
14 | O=C1c2c(c3c4ccc(O)cc4n([C@@H]4C[C@@H](O)[C@H](O)[C@@H](CO)O4)c3c3[nH]c4cc(O)ccc4c23)C(=O)N1NC(CO)CO | 1200 nM | 7.80 | 150000 nM | 7.48 | 6.89 | > 50000 nM |  |  | 
15 | O=C1c2c(c3c4ccc(O)cc4n([C@@H]4O[C@H](CO)[C@@H](O)[C@@H](O)[C@H]4O)c3c3[nH]c4cc(O)ccc4c23)C(=O)N1NC(CO)CO | 160 nM | 7.89 | 17000 nM | 7.48 | 7.59 | > 50000 nM | 2.3 | 990 mg m**-2 | 440 mg m**-2
16 | O=C1c2c(c3c4ccc(O)cc4n([C@H]4O[C@H](CO)[C@@H](O)[C@@H](O)[C@H]4O)c3c3[nH]c4cc(O)ccc4c23)C(=O)N1NC(CO)CO | 1600 nM | 7.74 | 72000 nM | 7.70 | 7.59 |  |  |  | 
17 | O=C1c2c(c3c4ccc(O)cc4n([C@@H]4O[C@@H](C(O)CO)[C@@H](O)[C@H]4O)c3c3[nH]c4cc(O)ccc4c23)C(=O)N1NC(CO)CO (some centres undefined) | 1700 nM | 7.85 | > 200000 nM | 7.54 | 7.70 | > 50000 nM |  |  | 
18 | C[C@H]1O[C@@H](n2c3cc(O)ccc3c3c4c(c5c6ccc(O)cc6[nH]c5c32)C(=O)N(NC(CO)CO)C4=O)[C@H](O)[C@@H](O)[C@@H]1O | 6500 nM | 8.52 | 60000 nM | 7.42 | 6.85 | > 50000 nM |  |  | 
19 | O=C1c2c(c3c4ccc(O)cc4n([C@H]4O[C@H](CO)[C@@H](O)[C@H]4O)c3c3[nH]c4cc(O)ccc4c23)C(=O)N1NC(CO)CO | 450 nM | 7.72 | 21000 nM | 6.89 | 7.52 | > 50000 nM | 1.9 | 1000 mg m**-2 | 540 mg m**-2
20 | O=C1c2c(c3c4ccc(O)cc4n([C@@H]4O[C@H](C(O)CO)[C@@H](O)[C@H]4O)c3c3[nH]c4cc(O)ccc4c23)C(=O)N1NC(CO)CO (some centres undefined) | 2000 nM | 7.77 | > 200000 nM | 7.15 | 7.38 | > 50000 nM | 1.4 | 370 mg m**-2 | 260 mg m**-2
21 | O=C1c2c(c3c4ccc(O)cc4n([C@@H]4O[C@H](CO)[C@@H](O)[C@@H]4O)c3c3[nH]c4cc(O)ccc4c23)C(=O)N1NC(CO)CO | 430 nM | 8.28 | 120000 nM | 7.03 | 7.49 | > 50000 nM |  |  | 
22 | O=C1c2c(c3c4ccc(O)cc4n([C@H]4O[C@H](CO)[C@@H](O)[C@@H]4O)c3c3[nH]c4cc(O)ccc4c23)C(=O)N1NC(CO)CO | 2600 nM | 8.07 | > 200000 nM | 7.37 | 7.00 | > 50000 nM |  |  | 
